{"source": "ChEMBL document CHEMBL1275447", "about": "(Antimicrob Agents Chemother, 2008)", "key": {"[1]": {"assay": "fT>MIC in human infected with Pseudomonas aeruginosa isolate 1029 at 500 mg administered as 1 hr infusion", "type": "functional"}, "[2]": {"assay": "AUC in healthy human at 500 mg administered as 4 hr infusion", "type": "ADME, organism-based", "details": "plasma, iv"}, "[3]": {"assay": "fT>MIC in human infected with Pseudomonas aeruginosa isolate 886 at 500 mg administered as 4 hr infusion", "type": "functional"}, "[4]": {"assay": "fT>MIC in human infected with Pseudomonas aeruginosa isolate 1036 at 500 mg administered as 1 hr infusion", "type": "functional"}, "[5]": {"assay": "fT>MIC in neutropenic mouse infected with Pseudomonas aeruginosa isolate 1052 at 500 mg administered as 4 hr infusion", "type": "functional", "method_in_brief": "(§1)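 Mouse fT>MIC was modelled with first-order one-compartment serum PK and 25.2% binding. Mice were neutropenic (cyclophosphamide) with uranyl nitrate renal impairment. Subcutaneous doses were 5.5, 2.25, 4.5, 4.5, 4.5, 4.5, 0.75, 0.375 mg/kg at 0, 0.5, 1.5, 2.5, 3.5, 4.5, 6, 7.5 h per 8-h interval over 24 h.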"}, "[6]": {"assay": "fT>MIC in neutropenic mouse infected with Pseudomonas aeruginosa isolate 886 at 500 mg administered as 1 hr infusion", "type": "functional", "method_in_brief": "(§2)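 Free-drug time above MIC simulated from one-compartment mouse serum PK (25.2% protein binding). The mice were cyclophosphamide-neutropenic and uranyl nitrate-renally impaired. Regimen was subcutaneous 10, 15, 2.5, 1.25, 0.5, 0.25 mg/kg at 0, 0.5, 2.5, 4, 5.5, 7 h, repeated every 8 h over 24 h.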"}, "[7]": {"assay": "fT>MIC in neutropenic mouse infected with Pseudomonas aeruginosa isolate 931 at 500 mg administered as 4 hr infusion", "type": "functional", "method_in_brief": "as §1"}, "[8]": {"assay": "fT>MIC in neutropenic mouse infected with Pseudomonas aeruginosa isolate 896 at 500 mg administered as 4 hr infusion", "type": "functional", "method_in_brief": "as §1"}, "[9]": {"assay": "fT>MIC in neutropenic mouse infected with Pseudomonas aeruginosa isolate 979 at 500 mg administered as 4 hr infusion", "type": "functional", "method_in_brief": "as §1"}, "Pseudomonas aeruginosa [10]": {"tested_on": "Pseudomonas aeruginosa", "assay": "Antibacterial activity against Pseudomonas aeruginosa at 2 times MIC", "type": "functional, organism-based", "method_in_brief": "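Time-kill in cation-adjusted Mueller-Hinton broth. Inoculum from overnight culture set to 0.5 McFarland, final 10⁶ CFU/ml, 37°C in ambient air for 24 h. 1×, 2× and 7× MIC plus drug-free controls. Samples taken at 0, 2, 4, 6, 12 and 24 h and plated on sheep blood agar. Detection limit 10² CFU/ml.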"}, "Pseudomonas aeruginosa [11]": {"tested_on": "Pseudomonas aeruginosa", "assay": "Antibacterial activity against Pseudomonas aeruginosa isolate 944 by microdilution method", "type": "functional", "method_in_brief": "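CLSI broth microdilution in cation-adjusted Mueller-Hinton broth (20–25 mg/liter Ca, 10–12.5 mg/liter Mg). Standard inoculum 10⁵ CFU/ml, incubated in ambient air. Clinical hospital isolates.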"}, "[12]": {"assay": "fT>MIC in human infected with Pseudomonas aeruginosa isolate 1050 at 500 mg administered as 1 hr infusion", "type": "functional"}, "[13]": {"assay": "fT>MIC in human infected with Pseudomonas aeruginosa isolate 1006 at 500 mg administered as 4 hr infusion", "type": "functional"}, "[14]": {"assay": "fT>MIC in human infected with Pseudomonas aeruginosa isolate 896 at 500 mg administered as 1 hr infusion", "type": "functional"}, "[15]": {"assay": "AUC (0 to 24 hrs) in Pseudomonas aeruginosa ATCC 27853 infected neutropenic ICR mouse at 150 mg/kg, sc administered as single dose 2 hrs postinfection", "type": "ADME, organism-based", "set-up": "time < 24 hr, dose 150 mg/kg, route subcutaneous", "details": "plasma", "method_in_brief": "(§3)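 Neutropenic mice (cyclophosphamide ip 150 and 100 mg/kg, 4 and 1 days before inoculation) with uranyl nitrate 5 mg/kg ip 3 days before, for renal impairment. Thigh infection with ATCC 27853 at 10⁶ CFU/ml, 0.1 ml per thigh. Single sc doses 2 h later. Intracardiac blood from 6–12 mice per time point, eight time points over 4 h. Serum assayed by HPLC (linear 0.5–40 μg/ml). One-compartment first-order fit.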"}, "[16]": {"assay": "Elimination rate constant in Pseudomonas aeruginosa ATCC 27853 infected neutropenic ICR mouse at 150 mg/kg, sc administered as single dose 2 hrs postinfection", "type": "ADME, organism-based", "set-up": "dose 150 mg/kg, route subcutaneous", "details": "in vivo", "method_in_brief": "as §3"}, "[17]": {"assay": "fT>MIC in neutropenic mouse infected with Pseudomonas aeruginosa isolate 1062 at 500 mg administered as 4 hr infusion", "type": "functional", "method_in_brief": "as §1"}, "[18]": {"assay": "AUC (0 to 24 hrs) in Pseudomonas aeruginosa ATCC 27853 infected neutropenic ICR mouse at 50 mg/kg, sc administered as single dose 2 hrs postinfection", "type": "ADME, organism-based", "set-up": "time < 24 hr, dose 50 mg/kg, route subcutaneous", "details": "plasma", "method_in_brief": "as §3"}, "[19]": {"assay": "fT>MIC in neutropenic mouse infected with Pseudomonas aeruginosa isolate 1055 at 500 mg administered as 1 hr infusion", "type": "functional", "method_in_brief": "as §2"}, "[20]": {"assay": "Cmax in Pseudomonas aeruginosa ATCC 27853 infected neutropenic ICR mouse at 5.5, 2.25, 4.5, 4.5, 4.5, 4.5, 0.75, and 0.375 mg/kg given at 0, 0.5, 1.5, 2.5, 3.5, 4.5, 6, and 7.5 h over 24 h", "type": "ADME, organism-based", "set-up": "dose 0.375 mg/kg", "details": "in vivo"}, "[21]": {"assay": "fT>MIC in human infected with Pseudomonas aeruginosa isolate 1060 at 500 mg administered as 1 hr infusion", "type": "functional"}, "[22]": {"assay": "fT>MIC in human infected with Pseudomonas aeruginosa isolate 1036 at 500 mg administered as 4 hr infusion", "type": "functional"}, "[23]": {"assay": "fT>MIC in human infected with Pseudomonas aeruginosa isolate 1052 at 500 mg administered as 4 hr infusion", "type": "functional"}, "[24]": {"assay": "fT>MIC in neutropenic mouse infected with Pseudomonas aeruginosa isolate 1036 at 500 mg administered as 1 hr infusion", "type": "functional"}, "[25]": {"assay": "fT>MIC in human infected with Pseudomonas aeruginosa isolate 944 at 500 mg administered as 1 hr infusion", "type": "functional"}}, "note": "Calls of active or inactive are those of the source. The calls are words filed in the database; no cut-off is given here.", "data": [{"smiles": "C[C@@H](O)[C@H]1C(=O)N2C(C(=O)O)=C(S[C@@H]3CN[C@H](CNS(N)(=O)=O)C3)[C@H](C)[C@H]12", "note": "[DORIPENEM]", "values": [{"measurement": "fT>MIC", "setting": "[1]", "result": 100, "unit": "%"}, {"measurement": "AUC at 4 h", "setting": "[2]", "result": 32400, "unit": "ng·h/mL"}, {"measurement": "fT>MIC", "setting": "[3]", "result": 100, "unit": "%"}, {"measurement": "fT>MIC", "setting": "[4]", "result": 40, "unit": "%"}, {"measurement": "fT>MIC", "setting": "[5]", "result": 82.5, "unit": "%"}, {"measurement": "fT>MIC", "setting": "[6]", "result": 90, "unit": "%"}, {"measurement": "fT>MIC", "setting": "[7]", "result": 52.5, "unit": "%"}, {"measurement": "fT>MIC", "setting": "[8]", "result": 0, "unit": "%"}, {"measurement": "fT>MIC", "setting": "[9]", "result": 70, "unit": "%"}, {"measurement": "Activity", "setting": "Pseudomonas aeruginosa [10]", "result": "inactive"}, {"measurement": "MIC", "setting": "Pseudomonas aeruginosa [11]", "result": 4, "unit": "µg/mL"}, {"measurement": "fT>MIC", "setting": "[12]", "result": 27.5, "unit": "%"}, {"measurement": "fT>MIC", "setting": "[13]", "result": 0, "unit": "%"}, {"measurement": "fT>MIC", "setting": "[14]", "result": 17.5, "unit": "%"}, {"measurement": "AUC(0-t) at 24 h", "setting": "[15]", "result": 168000, "unit": "ng·h/mL"}, {"measurement": "k el at 2 h", "setting": "[16]", "result": 0.000433, "unit": "s⁻¹"}, {"measurement": "fT>MIC", "setting": "[17]", "result": 95, "unit": "%"}, {"measurement": "AUC(0-t) at 24 h", "setting": "[18]", "result": 62400, "unit": "ng·h/mL"}, {"measurement": "fT>MIC", "setting": "[19]", "result": 75, "unit": "%"}, {"measurement": "Cmax", "setting": "[20]", "result": 7990, "unit": "ng/mL"}, {"measurement": "fT>MIC", "setting": "[21]", "result": 27.5, "unit": "%"}, {"measurement": "fT>MIC", "setting": "[22]", "result": 65, "unit": "%"}, {"measurement": "fT>MIC", "setting": "[23]", "result": 80, "unit": "%"}, {"measurement": "fT>MIC", "setting": "[24]", "result": 42.5, "unit": "%"}, {"measurement": "fT>MIC", "setting": "[25]", "result": 27.5, "unit": "%"}]}]}
